# Tests used:
# Mus musculus [1] = experiment: Antinociceptive activity in intratracheally dosed mouse assessed as maximum latency after 5 mins by tail-flick assay; details: inhaled or nasal
# Mus musculus [2] = experiment: Antinociceptive activity in sc dosed mouse assessed as jumping or licking of paw behavior after 5 mins by hot-plate test
# Mus musculus [3] = experiment: Antinociceptive activity in sc dosed mouse assessed as reduction of body rectal temperature; type: functional
# Mus musculus [4] = experiment: Antinociceptive activity in sc dosed mouse assessed as spontaneous locomotor activity measured for 10 mins; type: functional
# [5] = target: T1, Neuronal acetylcholine receptor; alpha4/beta2 (Rattus norvegicus) (UniProt P09483+P12390); experiment: Agonist activity at rat alpha4beta2 nAChR expressed in Xenopus laevis oocytes assessed as mean current response at 100 uM by two-electrode voltage clamp electrophysiology assay relative to acetylcholine; type: cell-based
# [6] = target: T2, Neuronal acetylcholine receptor; alpha3/beta4 (Rattus norvegicus) (UniProt P04757+P12392); experiment: Agonist activity at rat alpha3beta4 nAChR expressed in Xenopus laevis oocytes assessed as mean current response at 100 uM by two-electrode voltage clamp electrophysiology assay relative to acetylcholine; type: cell-based
# [7] = target: Neuronal acetylcholine receptor subunit alpha-7 (Rattus norvegicus) (UniProt Q05941); experiment: Agonist activity at rat alpha7 nAChR expressed in Xenopus laevis oocytes assessed as mean current response at 100 uM by two-electrode voltage clamp electrophysiology assay relative to acetylcholine; type: cell-based
# Sequence of Neuronal acetylcholine receptor subunit alpha-7 (Rattus norvegicus) (Q05941 whole entry): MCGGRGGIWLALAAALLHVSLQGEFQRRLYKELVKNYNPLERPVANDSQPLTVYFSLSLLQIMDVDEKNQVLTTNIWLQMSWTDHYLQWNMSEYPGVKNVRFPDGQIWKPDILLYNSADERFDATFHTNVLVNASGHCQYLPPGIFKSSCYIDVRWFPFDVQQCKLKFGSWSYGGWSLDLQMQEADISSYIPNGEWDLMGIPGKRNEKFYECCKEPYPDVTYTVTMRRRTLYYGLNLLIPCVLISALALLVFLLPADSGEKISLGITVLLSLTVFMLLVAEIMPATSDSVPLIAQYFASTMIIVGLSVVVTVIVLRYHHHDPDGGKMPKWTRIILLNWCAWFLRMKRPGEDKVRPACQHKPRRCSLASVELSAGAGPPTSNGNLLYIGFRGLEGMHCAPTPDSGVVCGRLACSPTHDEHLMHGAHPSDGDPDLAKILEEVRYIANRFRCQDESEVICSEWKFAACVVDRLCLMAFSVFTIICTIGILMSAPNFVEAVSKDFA
# [8] = target: T3, Neuronal acetylcholine receptor; alpha4/beta2 (Rattus norvegicus, UniProt P09483+P12390); experiment: Displacement of [3H]-epibatidine from alpha4beta2 nAChR in rat cerebral cortex homogenates after 4 hrs by liquid scintillation counting; type: tissue-based
# T3 sequence (P09483 whole entry): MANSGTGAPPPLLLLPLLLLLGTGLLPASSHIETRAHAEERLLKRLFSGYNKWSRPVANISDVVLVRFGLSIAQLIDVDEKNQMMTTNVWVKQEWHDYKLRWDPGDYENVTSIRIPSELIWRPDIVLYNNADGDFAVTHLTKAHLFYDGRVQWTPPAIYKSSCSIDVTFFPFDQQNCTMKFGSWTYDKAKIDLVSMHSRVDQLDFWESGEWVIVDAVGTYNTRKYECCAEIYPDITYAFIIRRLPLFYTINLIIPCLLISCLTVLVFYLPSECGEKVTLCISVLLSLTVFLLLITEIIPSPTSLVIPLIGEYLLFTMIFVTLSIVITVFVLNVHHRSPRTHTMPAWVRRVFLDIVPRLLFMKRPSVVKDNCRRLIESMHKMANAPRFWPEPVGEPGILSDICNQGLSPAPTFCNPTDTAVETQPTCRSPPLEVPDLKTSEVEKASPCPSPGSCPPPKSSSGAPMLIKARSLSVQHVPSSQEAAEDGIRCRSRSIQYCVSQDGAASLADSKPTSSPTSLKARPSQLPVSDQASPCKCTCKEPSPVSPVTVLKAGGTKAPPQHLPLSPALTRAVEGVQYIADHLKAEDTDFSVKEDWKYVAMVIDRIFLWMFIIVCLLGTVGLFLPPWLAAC
# T3 sequence (P12390 whole entry): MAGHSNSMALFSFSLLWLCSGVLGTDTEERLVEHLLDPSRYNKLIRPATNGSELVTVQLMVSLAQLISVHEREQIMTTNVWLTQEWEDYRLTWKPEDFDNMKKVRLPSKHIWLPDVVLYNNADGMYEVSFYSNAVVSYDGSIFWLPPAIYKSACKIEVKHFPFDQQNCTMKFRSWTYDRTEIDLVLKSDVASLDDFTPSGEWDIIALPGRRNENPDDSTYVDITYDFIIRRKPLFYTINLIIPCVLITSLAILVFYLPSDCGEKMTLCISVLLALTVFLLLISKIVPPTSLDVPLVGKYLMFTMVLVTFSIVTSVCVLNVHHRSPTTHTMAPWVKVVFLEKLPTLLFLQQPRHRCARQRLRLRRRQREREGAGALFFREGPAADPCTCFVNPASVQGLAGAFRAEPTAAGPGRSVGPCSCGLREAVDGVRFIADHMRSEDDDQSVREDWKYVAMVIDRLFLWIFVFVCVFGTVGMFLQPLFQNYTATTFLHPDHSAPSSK
# Mus musculus [9] = experiment: Antinociceptive activity in mouse assessed as maximum latency at 10 mg/kg, administered as intratracheally after 5 mins by tail-flick assay; type: functional
# Mus musculus [10] = experiment: Antinociceptive activity in mouse assessed as jumping or licking of paw behavior at 10 mg/kg, sc after 5 mins by hot-plate test; type: functional
# Mus musculus [11] = experiment: Antinociceptive activity in intratracheally dosed mouse assessed as inhibition of nicotine-induced antinociception after 5 mins by tail-flick assay; type: functional
# Mus musculus [12] = experiment: Antinociceptive activity in mouse assessed as inhibition of nicotine-induced antinociception at 1000 ug/kg, sc after 5 mins by hot-plate test; type: functional
# [13] = target: T3, Neuronal acetylcholine receptor; alpha4/beta2; experiment: Antagonist activity at rat alpha4beta2 nAChR expressed in Xenopus laevis oocytes assessed as inhibition of acetylcholine-induced mean current response by two-electrode voltage clamp electrophysiology assay; type: cell-based
# Procedure, shortened: (§1)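 Rat nAChRs in Xenopus oocytes under two-electrode voltage clamp. […] IC50 is taken from concentration-inhibition curves.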
# [14] = target: Neuronal acetylcholine receptor; alpha3/beta4 (Rattus norvegicus, UniProt P04757+P12392); experiment: Antagonist activity at rat alpha3beta4 nAChR expressed in Xenopus laevis oocytes assessed as inhibition of acetylcholine-induced mean current response by two-electrode voltage clamp electrophysiology assay; type: cell-based; procedure, shortened: as §1
# Sequence of Neuronal acetylcholine receptor; alpha3/beta4 (P04757 whole entry): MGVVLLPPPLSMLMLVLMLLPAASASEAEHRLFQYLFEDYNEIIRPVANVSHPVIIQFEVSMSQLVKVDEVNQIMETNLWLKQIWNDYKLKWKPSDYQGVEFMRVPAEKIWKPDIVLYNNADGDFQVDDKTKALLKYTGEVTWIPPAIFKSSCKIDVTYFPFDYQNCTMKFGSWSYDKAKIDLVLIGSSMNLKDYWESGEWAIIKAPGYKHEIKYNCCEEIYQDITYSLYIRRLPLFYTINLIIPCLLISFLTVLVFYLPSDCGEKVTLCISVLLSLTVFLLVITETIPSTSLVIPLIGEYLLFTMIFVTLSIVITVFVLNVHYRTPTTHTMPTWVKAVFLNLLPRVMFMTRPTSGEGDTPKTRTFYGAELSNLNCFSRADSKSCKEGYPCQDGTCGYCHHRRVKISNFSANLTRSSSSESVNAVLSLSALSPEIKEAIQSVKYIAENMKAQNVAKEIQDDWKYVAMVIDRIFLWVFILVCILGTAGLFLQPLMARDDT
# Sequence of Neuronal acetylcholine receptor; alpha3/beta4 (P12392 whole entry): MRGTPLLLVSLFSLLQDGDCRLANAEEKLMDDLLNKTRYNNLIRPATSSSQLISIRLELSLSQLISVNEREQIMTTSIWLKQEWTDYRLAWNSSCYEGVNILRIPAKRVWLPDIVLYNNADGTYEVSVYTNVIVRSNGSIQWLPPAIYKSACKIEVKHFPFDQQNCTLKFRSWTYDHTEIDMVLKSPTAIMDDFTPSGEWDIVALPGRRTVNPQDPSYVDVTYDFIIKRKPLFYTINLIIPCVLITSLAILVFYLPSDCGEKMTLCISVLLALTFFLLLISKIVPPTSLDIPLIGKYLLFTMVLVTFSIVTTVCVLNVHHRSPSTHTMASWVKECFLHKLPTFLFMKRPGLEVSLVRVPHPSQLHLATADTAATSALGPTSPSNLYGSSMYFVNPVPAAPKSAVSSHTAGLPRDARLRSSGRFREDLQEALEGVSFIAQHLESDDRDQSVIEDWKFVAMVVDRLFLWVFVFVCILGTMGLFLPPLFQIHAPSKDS
# [15] = target: Neuronal acetylcholine receptor subunit alpha-7 (Rattus norvegicus, UniProt Q05941); experiment: Antagonist activity at rat alpha7 nAChR expressed in Xenopus laevis oocytes assessed as inhibition of acetylcholine-induced mean current response by two-electrode voltage clamp electrophysiology assay; type: cell-based; procedure, shortened: as §1
# Sequence of Neuronal acetylcholine receptor subunit alpha-7 (Q05941 whole entry): as the sequence (Q05941 whole entry) above
# [16] = target: Neuronal acetylcholine receptor subunit alpha-7 (Rattus norvegicus) (UniProt Q05941); experiment: Antagonist activity at rat alpha7 nAChR expressed in Xenopus laevis oocytes assessed as inhibition of acetylcholine-induced mean current response by measuring remaining current at 100 uM by two-electrode voltage clamp electrophysiology assay relative to control; values are per cent of control
# [17] = target: T1, Neuronal acetylcholine receptor; alpha4/beta2 (Rattus norvegicus); experiment: Antagonist activity at rat alpha4beta2 nAChR expressed in Xenopus laevis oocytes assessed as inhibition of acetylcholine-induced mean current response by measuring remaining current at 100 uM by two-electrode voltage clamp electrophysiology assay relative to control; values are per cent of control
# [18] = target: T2, Neuronal acetylcholine receptor; alpha3/beta4 (Rattus norvegicus); experiment: Antagonist activity at rat alpha3beta4 nAChR expressed in Xenopus laevis oocytes assessed as inhibition of acetylcholine-induced mean current response by measuring remaining current at 100 uM by two-electrode voltage clamp electrophysiology assay relative to control; values are per cent of control
# Mus musculus [19] = experiment: Antinociceptive activity in mouse assessed as reduction of body rectal temperature at 10 mg/kg, sc; type: functional; set-up: scale not given: the % may be the effect or the level left
# Mus musculus [20] = experiment: Antinociceptive activity in mouse assessed as spontaneous locomotor activity at 10 mg/kg, sc measured for 10 mins; type: functional
# Mus musculus [21] = experiment: Antinociceptive activity in sc dosed mouse assessed as inhibition of nicotine-induced antinociception after 5 mins by hot-plate test; type: functional
# Mus musculus [22] = experiment: Antinociceptive activity in mouse assessed as inhibition of nicotine-induced antinociception at 10000 ug/kg, sc after 5 mins by hot-plate test; type: functional
Structure (SMILES),ED50 (Mus musculus [3]) [mg/kg],ED50 (Mus musculus [4]) [mg/kg],Activity [5] [%],Activity [6] [%],Activity [7] [%],Ki [8] [nM],Activity (Mus musculus [9]) [%],Activity (Mus musculus [10]) [%],AD50 (Mus musculus [11]) [mg/kg],inhibition in vivo at 1 mg/kg (Mus musculus [12]) [%],IC50 [13] [µM],IC50 [14] [µM],IC50 [15] [µM],residual activity [16] [%],residual activity [17] [%],residual activity [18] [%],other results
Clc1ccc([C@H]2C[C@H]3CC[C@H]2N3)cn1,0.004,0.001,131,97,150,–,–,–,–,–,–,–,–,–,–,–,ED50 (Mus musculus [1]): 0.006 mg/kg; ED50 (Mus musculus [2]): 0.004 mg/kg
Fc1ccc(-c2cncc([C@H]3C[C@H]4CC[C@H]3N4)c2)cn1 (racemic),2.78,0.69,0,5.5,0,0.13,10,10,0.002,10,1.3,33,60,36,7.9,41,–
c1cc(-c2cncc([C@H]3C[C@H]4CC[C@H]3N4)c2)ccn1 (racemic),5,1.76,1,9.5,8.1,0.22,7,4,0.039,20,7.1,23,179,69,3.9,11,–
Fc1cc(-c2cncc([C@H]3C[C@H]4CC[C@H]3N4)c2)ccn1 (racemic),5.2,1.78,0,9.5,5.7,0.18,13,34,0.0012,46,2.9,23,233,90,8.1,18,–
Clc1cc(-c2cncc([C@H]3C[C@H]4CC[C@H]3N4)c2)ccn1 (racemic),6.2,1.6,0,6.5,8.1,0.29,10,30,0.11,36,11,20,97,47,5.7,10,–
Nc1cc(-c2cncc([C@H]3C[C@H]4CC[C@H]3N4)c2)ccn1 (racemic),–,–,0,1.2,12,0.38,1,5,0.001,32,–,–,–,44,5.2,4.2,Activity (Mus musculus [19]): 0%; Activity (Mus musculus [20]): 20%
COc1cc(-c2cncc([C@H]3C[C@H]4CC[C@H]3N4)c2)ccn1 (racemic),10,–,0,6.1,16,0.094,14,50,0.0003,–,1.2,13,114,47,4,7.2,AD50 (Mus musculus [21]): 0.9 mg/kg
c1cncc(-c2cncc([C@H]3C[C@H]4CC[C@H]3N4)c2)c1 (racemic),7,3,0,4.5,5.8,0.81,3,14,0.00068,–,6.4,22,117,59,5.3,14,AD50 (Mus musculus [21]): 2 mg/kg
Clc1ccc(-c2cncc([C@H]3C[C@H]4CC[C@H]3N4)c2)cn1 (racemic),5.5,0.56,0,3.1,4.8,0.12,8,17,0.0005,10,2.7,24,66,38,4.8,12,–
Nc1ccc(-c2cncc([C@H]3C[C@H]4CC[C@H]3N4)c2)cn1 (racemic),–,–,0,0,7,0.9,3,14,0.0015,–,–,–,–,46,5.7,5.4,Activity (Mus musculus [19]): 0%; Activity (Mus musculus [20]): 20%; inhibition in vivo at 10 mg/kg (Mus musculus [22]): 50%
COc1ccc(-c2cncc([C@H]3C[C@H]4CC[C@H]3N4)c2)cn1 (racemic),5.5,0.56,0,2.4,1.2,0.27,8,17,0.0005,10,1.8,8.2,30,18,4.5,8.4,–
CN1CCC[C@H]1c1cccnc1 [NICOTINE],1,0.5,40,37,43,–,–,–,–,–,–,–,–,–,–,–,ED50 (Mus musculus [1]): 1.3 mg/kg; ED50 (Mus musculus [2]): 0.65 mg/kg
c1cnc2cc3c(cc2n1)[C@@H]1CNC[C@H]3C1 [VARENICLINE],2.8,2.1,13,66,74,–,11,10,0.0002,–,–,–,–,–,–,–,AD50 (Mus musculus [21]): 0.47 mg/kg
